Screening results as filed in PubChem.
Sampled rows, rich in hits. Any-hit rate of the full collection: about 1.6%.
STEP block = STEP (human) phosphatase inhibition; P54829; recombinant STEP, OMFP fluorogenic substrate, fluorescence; inhibition, % at 20 µM; actives 0.25% (n = 360,000); AID 588621;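 active = inhibition at 20 µM, scaled per plate between control wells, above about 37%, limit read from the data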;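 also: 0% = DMSO with enzyme and substrate and 100% = substrate only without enzyme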
Target sequence (P54829 whole entry, looked up): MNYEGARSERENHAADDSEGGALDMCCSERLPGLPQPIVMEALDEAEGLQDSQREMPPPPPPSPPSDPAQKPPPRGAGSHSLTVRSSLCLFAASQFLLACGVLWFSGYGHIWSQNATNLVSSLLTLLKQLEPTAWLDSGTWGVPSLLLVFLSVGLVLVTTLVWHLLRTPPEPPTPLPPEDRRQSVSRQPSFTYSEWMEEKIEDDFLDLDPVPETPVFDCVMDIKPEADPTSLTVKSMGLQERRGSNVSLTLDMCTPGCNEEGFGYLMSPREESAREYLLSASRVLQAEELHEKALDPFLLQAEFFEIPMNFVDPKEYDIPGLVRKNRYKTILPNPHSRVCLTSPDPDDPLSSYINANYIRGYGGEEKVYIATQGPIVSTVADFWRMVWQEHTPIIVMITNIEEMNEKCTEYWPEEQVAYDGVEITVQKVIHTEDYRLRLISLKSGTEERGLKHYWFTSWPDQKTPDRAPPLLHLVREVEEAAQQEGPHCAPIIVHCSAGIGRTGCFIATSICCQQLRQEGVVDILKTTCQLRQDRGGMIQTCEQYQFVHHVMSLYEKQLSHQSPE
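medium = Bis-Tris buffer pH 6.0, 2.5 mM DTT, 0.005% Tween 20 | test system = STEP (striatal-enriched tyrosine phosphatase) enzyme, cell-free | measure = normalized % inhibition | compound dosing = 20 µM, 1% DMSO | also added = 25 µM OMFP | schedule = reaction 20 min, ambient temperature | measured by = fluorescence read at 480 nm ex / 540 nm em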
CFTR F508del cor = CFTR F508del correction in bronchial cells; CFBE cells, YFP halide quenching; stimulated with forskolin plus potentiator P3; % fluorescence drop versus neutral controls; activity (quench increase), % at 7.58 µM; actives 0.36% (n = 350,000);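 active = mean added fluorescence quench of at least 8% versus neutral control, with both replicates also reaching 8%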;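 also: cells transiently co-express mutant CFTR-F508del with the halide-sensitive YFP; corrector assay measuring rescue of mutant channel to the surface after 24 h compound exposure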
DNMT1 inh = blocks human DNA methyltransferase DNMT1; inhibition (reported as % activation of signal), % at 10 µM; actives 0.83% (n = 360,000); DNMT1 molecular beacon, Hinp1I cleavage, fluorescence; P26358; in the data active = inhibition above about 50%
SUMO1 PPI mod = modulators of human SUMO1-mediated protein-protein interactions | SUMO1 binding to a labelled peptide, TR-FRET, 1 h | P63165 | inhibition, % at 20 µM | actives 0.33% (n = 360,000); in the data active = inhibition above about 37%
LMPTP block = blocks human LMPTP phosphatase | AID 651560 | actives 0.22% (n = 360,000) | recombinant LMPTP-A, OMFP fluorogenic substrate, fluorescence intensity | inhibition, % at 20 µM | P24666;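 active = compounds that cut the enzyme signal by at least half of the control window in the single-dose screen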;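 also: plate controls were DMSO wells with enzyme plus substrate for no effect and substrate without enzyme for full effect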
Target sequence (P24666 whole entry, looked up): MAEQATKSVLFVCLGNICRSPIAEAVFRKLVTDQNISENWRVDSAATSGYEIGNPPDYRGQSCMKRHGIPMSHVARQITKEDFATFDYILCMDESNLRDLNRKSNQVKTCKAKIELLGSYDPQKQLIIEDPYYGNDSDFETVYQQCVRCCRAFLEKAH
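Buffer or medium: Bis-Tris pH 6.0, DTT, detergent; Assay system: LMPTP-A enzyme; Quantity: 0.625 nM enzyme; Detection: endpoint fluorescence intensity; Times: 50 min dark incubation at room temperature; Controls: substrate-only low control, DMSO enzyme-plus-substrate high control; Doses: single 20 µM dose; Read-out: percent inhibition versus substrate-only and uninhibited controls; Reagent: 400 µM OMFP.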
Scp1 inh = blocks human Scp-1 phosphatase activity | Recombinant Scp1, phosphopeptide, malachite green phosphate absorbance | inhibition, % at 20 µM | actives 0.88% (n = 340,000);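 active = inhibition above about 50% at 20 µM, limit read from the data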;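 also: plate controls were DMSO wells with enzyme for no effect and wells lacking enzyme for full effect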
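assay system = SCP-1 phosphatase catalytic domain, residues 76-261 | buffer or medium = 50 mM Tris acetate pH 5.5, 0.005% Tween-20, 10 mM MgCl2 | incubation = enzyme reaction 45 min at room temperature, colour 5 min, stabilisation 30 min | signal = Phosphate-binding colour reagent, absorbance read at 630 nm | measure = % inhibition at 20 µM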
Active calls of the source: *.

What do the screens show for `O=C1/C(=C\c2ccco2)CCC/C1=C\c1ccco1`?
STEP block: -13.5; DNMT1 inh: 73.0*; SUMO1 PPI mod: -4.3; LMPTP block: 3.0; Scp1 inh: -27.1

Results for C=CCN=c1scc(-c2ccc(F)cc2)n1/N=C/c1ccccn1 ?
STEP block: 1.7; CFTR F508del cor: 3.8; DNMT1 inh: -0.9; SUMO1 PPI mod: -15.5; LMPTP block: 2.2; Scp1 inh: -8.0

Results for C=C1SC(Nc2c(C)cc(C)cc2C)=NC12CCCCC2 ?
STEP block: 0.8; CFTR F508del cor: 10.9*; DNMT1 inh: 11.4; SUMO1 PPI mod: 1.1; LMPTP block: 2.4; Scp1 inh: 5.3

How did COc1ccc(S(=O)(=O)Nc2ccc3c(c2)C(=O)N([C@@H](C)CO)C[C@H](C)[C@H](CN(C)Cc2ccc(Cl)c(Cl)c2)O3)cc1 do in these assays?
CFTR F508del cor: 1.9

How did O=C(COC(=O)CCC(=O)c1ccc(F)cc1)Nc1ccc2[nH]c(=O)[nH]c2c1 do in these assays?
STEP block: -1.3; CFTR F508del cor: -0.2; DNMT1 inh: -0.3; SUMO1 PPI mod: 39.0*; LMPTP block: 0.4; Scp1 inh: -3.5

Results for O=C(COC(=O)Cc1ccsc1)NCc1ccc(Cl)cc1 ?
STEP block: -1.5; DNMT1 inh: 1.0; SUMO1 PPI mod: 3.2; LMPTP block: -2.4; Scp1 inh: 8.1

What do the screens show for `C=CCn1c(N)c(C(=O)NCC2CCCO2)c2nc3ccccc3nc21` (stereo unspecified)?
STEP block: 0.0; DNMT1 inh: 8.6; SUMO1 PPI mod: 43.9*; LMPTP block: 3.9; Scp1 inh: -13.5

What do the screens show for `NC(=N\N=Cc1ccccc1)/C(N)=N/N=Cc1ccccc1`?
STEP block: -2.2; CFTR F508del cor: -3.8; DNMT1 inh: 5.0; SUMO1 PPI mod: -2.3; LMPTP block: -2.0; Scp1 inh: 5.3

Results for COc1ccc2c3c([nH]c2c1)[C@H](CO)N(Cc1nccs1)CC31CN(Cc2nccs2)C1 ?
CFTR F508del cor: 4.2

Results for CC(=O)N(C)C[C@H]1Oc2cc(-c3cccc(C#N)c3)ccc2S(=O)(=O)N([C@H](C)CO)C[C@@H]1C ?
CFTR F508del cor: -2.4

What do the screens show for `C=CC#CC[N+]1(CC#Cc2ccccc2)CCOCC1`?
STEP block: 5.1; CFTR F508del cor: 0.7; DNMT1 inh: -30.1; SUMO1 PPI mod: 36.6*; LMPTP block: 52.1*; Scp1 inh: 8.9

Results for COC(=O)c1sc(NC(=O)c2c(C)noc2C)nc1C ?
STEP block: -1.2; CFTR F508del cor: 5.7; DNMT1 inh: 1.4; SUMO1 PPI mod: 1.3; LMPTP block: -0.9; Scp1 inh: 1.0

Results for CCCCc1ccc(S(=O)(=O)Nc2nnc(C)s2)cc1 ?
STEP block: 3.1; CFTR F508del cor: -8.4; DNMT1 inh: -1.8; SUMO1 PPI mod: 4.9; LMPTP block: -1.2; Scp1 inh: 5.2

How did C[C@H]1CN([C@@H](C)CO)S(=O)(=O)c2ccc(/C=C/c3ccccc3)cc2O[C@H]1CN(C)Cc1ccccc1 do in these assays?
CFTR F508del cor: 8.0*

Results for Cc1ccc(NC(=O)CCc2nnc3ccc(NCc4ccco4)nn23)nc1 ?
STEP block: -6.2; CFTR F508del cor: 0.0; DNMT1 inh: 3.6; SUMO1 PPI mod: 5.3; LMPTP block: -0.7; Scp1 inh: 12.0

What do the screens show for `CC(=O)N(C)C[C@H]1Oc2cc(C3=CCCC3)ccc2S(=O)(=O)N([C@H](C)CO)C[C@H]1C`?
CFTR F508del cor: 0.7

What do the screens show for `COc1ccc(C(=O)CC(C#N)c2ccc3c(c2)OCO3)cc1OC` (stereo unspecified)?
STEP block: -0.3; CFTR F508del cor: -0.2; DNMT1 inh: -7.2; SUMO1 PPI mod: -0.8; LMPTP block: -0.9

What do the screens show for `COc1ccc([C@@H]2[C@@H]3C(=O)N(C(C)(C)C)C(=O)[C@@H]3[C@]3(Cc4ccccc4)C(=O)N(c4ccc(C(F)(F)F)cc4)C(=O)N23)cc1`?
STEP block: -0.1; CFTR F508del cor: 9.0*; DNMT1 inh: 24.6; SUMO1 PPI mod: -3.6; LMPTP block: 1.3; Scp1 inh: -8.5

Results for O=C(/C=C/c1ccc(F)cc1)NC(=S)NNC(=O)c1cnccn1 ?
STEP block: 3.2; CFTR F508del cor: 0.8; DNMT1 inh: 3.5; SUMO1 PPI mod: -3.3; LMPTP block: 0.1; Scp1 inh: 68.8*

What do the screens show for `O=C1C=C(N(CCO)Cc2ccccc2)c2ccccc2C1=O`?
STEP block: 1.3; DNMT1 inh: 77.4*; SUMO1 PPI mod: 32.1; LMPTP block: 8.5; Scp1 inh: -2.9

How did CCC(=O)C1CCCN(C(=O)c2ccc(OC3CCN(C(=O)c4cccnc4)CC3)cc2)C1 (stereo unspecified) do in these assays?
STEP block: 0.5; CFTR F508del cor: 1.1; DNMT1 inh: 0.8; SUMO1 PPI mod: 3.4; LMPTP block: -1.4; Scp1 inh: -5.2

How did O=C(Nc1cccc(-c2cn3ccccc3n2)c1)c1cc2ccccc2oc1=O do in these assays?
STEP block: 80.9*; CFTR F508del cor: -2.0; DNMT1 inh: 43.3; SUMO1 PPI mod: -6.4; LMPTP block: 74.5*; Scp1 inh: 3.1

How did Cc1cccc2c1NC(=O)C2=O do in these assays?
STEP block: 2.8; CFTR F508del cor: 3.8; DNMT1 inh: 50.5*; SUMO1 PPI mod: -9.6; LMPTP block: 0.9; Scp1 inh: 48.0

Results for Cn1cccc1C(=O)OCC(=O)NCc1ccc2c(c1)OCO2 ?
STEP block: -0.4; CFTR F508del cor: 37.2*; DNMT1 inh: -13.5; SUMO1 PPI mod: 2.6; LMPTP block: 0.8; Scp1 inh: -7.6

What do the screens show for `COc1ccc(-c2ccnc(-c3ccc(O)cc3)n2)cc1`?
STEP block: -0.3; CFTR F508del cor: 10.6*; DNMT1 inh: -3.7; SUMO1 PPI mod: 5.5; LMPTP block: 0.4; Scp1 inh: 0.9

How did COc1ccc(Nc2nc(NCc3cccs3)nc3ccsc23)cc1OC do in these assays?
STEP block: 3.6; CFTR F508del cor: 1.4; DNMT1 inh: -9.4; SUMO1 PPI mod: -7.9; LMPTP block: 56.3*

What do the screens show for `CN(C)c1ccc(/C=C2\SC(=O)N(CC(O)Cn3c4ccccc4c4ccccc43)C2=O)cc1` (stereo unspecified)?
STEP block: 0.4; DNMT1 inh: -7.5; SUMO1 PPI mod: -1.5; LMPTP block: 3.8; Scp1 inh: -1.2

Results for CCC(C(=O)OCC(=O)Nc1ccc2[nH]c(=O)[nH]c2c1)c1ccccc1 (stereo unspecified) ?
STEP block: -0.7; CFTR F508del cor: 5.1; DNMT1 inh: 2.6; SUMO1 PPI mod: 42.9*; LMPTP block: -0.1; Scp1 inh: -5.7
